Laboratory results from ChEMBL document CHEMBL1140381, “Design and studies of novel 5-substituted alkynylpyrimidine nucleosides as potent inhibitors of mycobacteria” (2005).
In brackets after ≈: the same amount, converted by molar mass.

Legend:
Assay type in all cases: functional
Mycobacterium avium [1] = test: Inhibition of growth of Mycobacterium avium (ATCC 25291) was determined using microplate alamar blue assay at 100 ug/mL concentration with compound dissolved in DMSO
Method in brief: (§1)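 MABA in 7H9GC medium; M. bovis BCG or M. avium ATCC 25291 frozen inocula at 2.5 × 10⁵ CFU/mL final, 100× DMSO stocks diluted into medium. Incubated 6 days, then alamar blue plus 20% Tween-80 added once bacteria-only wells turned pink, read 24 h later by fluorescence. % inhibition = […]. Triplicate wells, three experiments, mean reported.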

Mycobacterium avium [2] = test: Inhibition of growth of Mycobacterium avium (ATCC 25291) was determined using microplate alamar blue assay at 50 ug/mL concentration with compound dissolved in DMSO; method in brief: as §1
Mycobacterium avium [3] = test: Inhibition of growth of Mycobacterium avium (ATCC 25291) was determined using microplate alamar blue assay at 10 ug/mL concentration with compound dissolved in DMSO; method in brief: as §1
Mycobacterium avium [4] = test: Minimum inhibitory concentration against Mycobacterium avium (ATCC 25291)
Method in brief: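 Alamar blue microplate assay in 7H9GC. BCG or M. avium ATCC 25291 at 2.5 × 10⁵ CFU/mL final, exposed to compound at 100, 50, 10 and 1 µg/mL in triplicate. Reagent added after 6+ days once growth controls turned pink, read after 24 h visually and by fluorescence. MIC₉₀ taken as the lowest concentration giving ~90% growth inhibition.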

Mycobacterium avium [5] = test: Inhibition of growth of Mycobacterium avium (ATCC 25291) was determined using microplate alamar blue assay at 2 ug/mL concentration with compound dissolved in DMSO

Compound | inhibition at 100 µg/mL (Mycobacterium avium [1]) [%] | inhibition at 50 µg/mL (Mycobacterium avium [2]) [%] | inhibition at 10 µg/mL (Mycobacterium avium [3]) [%] | MIC90 (Mycobacterium avium [4]) [µg/mL] | inhibition at 2 µg/mL (Mycobacterium avium [5]) [%]
CCCCCCCCC#Cc1cn([C@H]2C[C@H](O)[C@@H](CO)O2)c(=O)[nH]c1=O | 30 | – | – | – | –
CCCCCCCCCCC#Cc1cn([C@H]2C[C@H](O)[C@@H](CO)O2)c(=O)[nH]c1=O | 75 | 0 | – | – | –
CCCCCCCCCCCCC#Cc1cn([C@H]2C[C@H](O)[C@@H](CO)O2)c(=O)[nH]c1=O | 75 | 30 | – | – | –
CCCCCCCCC#Cc1cn([C@H]2C[C@H](O)[C@@H](CO)O2)c(=O)nc1N | 75 | 50 | 20 | – | –
CCCCCCCCCCC#Cc1cn([C@H]2C[C@H](O)[C@@H](CO)O2)c(=O)nc1N | 100 | 60 | 10 | 100 (≈ 255 µM) | –
CCCCCC#Cc1cn([C@H]2C[C@H](O)[C@@H](CO)O2)c(=O)[nH]c1=O | 25 | – | – | – | –
CC[C@H]1OC(=O)[C@H](C)[C@@H](O[C@H]2C[C@@](C)(OC)[C@@H](O)[C@H](C)O2)[C@H](C)[C@@H](O[C@@H]2O[C@H](C)C[C@H](N(C)C)[C@H]2O)[C@](C)(OC)C[C@@H](C)C(=O)[C@H](C)[C@@H](O)[C@]1(C)O [CLARITHROMYCIN] | – | – | – | 2 (≈ 2.67 µM) | 95
CO[C@H]1/C=C/O[C@@]2(C)Oc3c(C)c(O)c4c(O)c(c(/C=N/N5CCN(C)CC5)c(O)c4c3C2=O)NC(=O)/C(C)=C\C=C\[C@H](C)[C@H](O)[C@@H](C)[C@@H](O)[C@@H](C)[C@H](OC(C)=O)[C@@H]1C [RIFAMPIN] | – | – | – | 2 (≈ 2.43 µM) | 90
